Source: PubChem (Johns Hopkins Ion Channel Center)
Kir21 block: blocks the mouse Kir2.1 inward-rectifier potassium channel; HEK293-Kir2.1, FluxOR thallium flux fluorescence; hits give low values; hit rate 0.85% among 310,000; B-score at 10 µM;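 active = fluorescence ratio B-score at or below minus 3 SD of library scores, with starting-brightness B-score within 2 SD, cut at about -4.2 in these data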;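 note: channel flux triggered by added potassium and thallium sulfate stimulus; B-score of peak minus minimum fluorescence over baseline after thallium stimulus; more negative B-score means stronger Kir2.1 block with less thallium influx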
Target sequence (P35561 whole entry, looked up): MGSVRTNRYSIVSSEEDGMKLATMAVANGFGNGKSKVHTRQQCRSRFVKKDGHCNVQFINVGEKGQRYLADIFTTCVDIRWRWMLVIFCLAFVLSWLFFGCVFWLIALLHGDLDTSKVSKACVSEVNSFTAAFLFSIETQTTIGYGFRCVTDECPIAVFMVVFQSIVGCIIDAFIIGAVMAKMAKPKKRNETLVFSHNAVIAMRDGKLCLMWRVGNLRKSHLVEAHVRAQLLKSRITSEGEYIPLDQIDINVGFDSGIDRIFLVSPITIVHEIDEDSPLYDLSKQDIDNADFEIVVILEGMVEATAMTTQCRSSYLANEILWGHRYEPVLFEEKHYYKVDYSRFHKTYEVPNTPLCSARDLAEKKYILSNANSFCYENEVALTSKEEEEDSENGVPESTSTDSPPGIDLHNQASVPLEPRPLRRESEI
TRPC6 inhibitor: mouse TRPC6 channel inhibition; Q61143; HEK293-TRPC6, membrane potential dye, ACh-evoked depolarization; hits give low values; B-score at 10 µM; hit rate 1.1% among 310,000;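 active = B-score under library mean minus 3 SD, initial fluorescence not abnormally high, positive integrated signal ratio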;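 note: B-score derived from integrated fluorescence ratio over the kinetic read; more negative B-score means stronger inhibition of depolarization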
TRPC4 agonist: activators of mouse TRPC4 channel. HEK293 TRPC4beta/mu-opioid, Fluo4 calcium fluorescence; hits give high values. hit rate 0.49% among 310,000. Q9QUQ5. AID 2237. B-score at 10 µM;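 active = B-score above 5 SD of library B-scores, and initial fluorescence ratio not above library mean plus 5 SD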;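 note: positive B-score marks a calcium rise read as TRPC4 activation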
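System – HEK293 cells stably co-expressing mouse TRPC4beta and mu-opioid receptor · Signal – Fluo4 calcium-sensitive dye fluorescence, kinetic, 1 Hz baseline · Benchmarks – buffer (low) and maximal DAMGO (high) · Read-out – B score of integrated fluorescence ratio per well · Incubation – dye loading 45 min room temperature, 110 s kinetic read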
TRPC4 inh: TRPC4 (mouse) channel inhibition. AID 2247. hit rate 0.39% among 300,000. Q9QUQ5. B-score at 10 µM. HEK293 TRPC4beta/mu-opioid, DAMGO-evoked Fluo4 calcium flux; hits give low values;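 active = B-score over 3 SD under the library average, no early fluorescence shift, positive overall ratio signal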
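Material: HEK293 cells with stable TRPC4beta plus mu-opioid receptor expression; probe or stimulus: DAMGO in two steps, submaximal then maximal; technique: Fluo4 calcium fluorescence by kinetic imaging, 5 s 1 Hz baseline; measure: integrated fluorescence ratio relative to baseline, converted to per-well B score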
TRPC6 act: activates the mouse TRPC6 cation channel; AID 2550; B-score at 10 µM; hit rate 0.13% among 310,000; Q61143; HEK293-TRPC6 membrane potential dye fluorescence; hits give high values;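 active = B-score of the integrated fluorescence ratio above library mean plus 3 SD, and starting fluorescence ratio within library mean plus 5 SD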;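 note: higher score means more depolarization so channel activation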
TRPC4 potent: allosterically enhances the mouse TRPC4 cation channel; Q9QUQ5; HEK293 TRPC4beta/mu-opioid, DAMGO EC20, Fluo-4 Ca2+ flux; hits give high values; B-score at 10 µM; hit rate 0.42% among 310,000; AID 2227;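 active = B-score of calcium response area above 5 SD of library B-scores, with initial fluorescence ratio within 5 SD of library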;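 note: B-score of integrated fluorescence ratio over time as area under calcium response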
* = called active by the depositor; i = inactive. Most compounds without a hit are left out; they make up all but 2.9% or so of the library.

SMILES	Kir21 block	TRPC6 inhibitor	TRPC4 agonist	TRPC4 inh	TRPC6 act	TRPC4 potent
Cc1[nH]c2ccccc2c1CN1CCC(Cc2ccccc2)CC1	-1.3	i	67*	i	i	i
O=S(=O)(NC1CCCCC1N1CCN(c2ccccc2F)CC1)c1ccc(Cl)cc1 (stereo not given)	-3.3	i	i	i	i	12*
CC(C)(C)C(=O)Nc1sc(-c2ccccc2)cc1C(=O)O	-0.35	i	i	i	i	i
CCC(C)Nc1nc(Cl)nc(N(C#N)CN2C(=O)c3ccccc3S2(=O)=O)n1 (stereo not given)	0.35	i	i	i	i	i
CCN(CC)CCN1C(=O)C2C3c4ccccc4C(c4ccccc43)C2C1=O (stereo not given)	-1.4	i	i	i	i	i
Cc1ccc2c(c1)c1c3n2CCN(C(=O)CCl)C3CCC1 (stereo not given)	-8.8*	i	i	i	i	i
CCOc1ccc(C(=O)NCC(c2cccs2)N(C)C)cc1 (stereo not given)	1.8	i	50*	i	i	i
N#C/C(=C\c1ccccc1)C(=O)N1CCN(c2ccccc2F)CC1	-5.1*	i	i	i	i	i
CCOC(=O)C1=C(C)N(C)C(=S)NC1c1cccc(Cl)c1Cl (stereo not given)	-2.6	i	i	i	i	21*
Cc1ccc(Nc2nc3ccccc3[nH]2)nc1	1.6	i	108*	i	i	i
COc1ccc(-c2nn(-c3ccccc3)cc2C(=O)NCC2CCCO2)cc1 (stereo not given)	-1.2	i	49*	i	i	i
CN(CC(=O)Nc1sc2c(c1C#N)CCCCC2)Cc1nc2ccccc2c(=O)[nH]1	-0.68	i	i	i	i	16*
Cc1ccc(C)c(-c2csc(N)c2C(=O)OC(C)C)c1	0.19	i	i	i	i	i
Cc1ccc(CNCC(O)c2ccccc2)s1 (stereo not given)	-5.3*	i	i	i	i	i
S=C(Nc1ccc(Cl)cc1)NC1CCN(Cc2ccccc2)CC1	-4.7*	i	i	i	i	i
CCCCCCOC(=O)C[N+](C)(C)CCOC1CC2CCC1(C)C2(C)C (stereo not given)	-7.7*	i	i	i	i	i
COc1ccccc1CCc1nnc(CCC(=O)NCCCOc2cccnc2)o1	1.5	i	i	-6*	i	i
CNC(=O)c1sccc1SCc1ccc(Cl)cc1Cl	-5.2*	i	i	i	i	i
O=C(NC(=S)NNC(=O)c1cccs1)c1ccccc1	-0.3	i	82*	i	i	i
COc1ccc(-c2cc(C3CCN(c4cc(Cl)nc(N)n4)CC3)[nH]n2)cc1	0.05	i	i	i	i	38*
COc1ccc(C(CNC(=O)c2ccc(S(=O)(=O)Nc3ccc(F)cc3)cc2)N(C)C)cc1 (stereo not given)	0.7	i	66*	i	i	i
CC(C)c1ccc(NC(=O)CN2C(=O)COc3ccc(S(=O)(=O)N4CCOCC4)cc32)cc1	0.61	i	i	i	i	i
CCN(CC)c1nc(N2CCOCC2)nc2ccccc12	-1.3	i	i	-6*	i	i
O=C(Nc1ccnn1C1CCN(C/C=C/c2ccccc2)CC1)C1CCCC1	-0.82	i	i	i	i	i
Cc1ccc2nc(CCc3nc4ccc(C)cc4[nH]3)[nH]c2c1	-4.4*	i	i	i	i	i
SMILES	Kir21 block	TRPC6 inhibitor	TRPC4 agonist	TRPC4 inh	TRPC6 act	TRPC4 potent
COc1ccc(S(=O)(=O)Nc2ccccc2-c2nc3ccccc3[nH]c2=O)cc1	0.73	i	i	i	i	i
COc1ccccc1CNCc1cccc(Oc2ccccc2)c1	-8.8*	i	i	i	i	i
Cc1cccc(S(=O)(=O)N2CCCc3ccccc32)c1	-6.4*	i	i	i	i	i
Cc1cccc(Cl)c1OCCCn1ccnc1	0.02	i	i	i	i	i
CCN(CC)S(=O)(=O)c1ccc(Cl)c(OC)c1	0.64	i	i	i	i	i
CCCOC(=O)C[N+](C)(C)CCOC1CC2CCC1(C)C2(C)C (stereo not given)	-0.06	i	i	i	i	i
CCOc1cc(CNCCSc2nnnn2C)cc(Br)c1OCc1ccccc1	-1.7	i	i	i	i	i
COc1ccccc1-c1c(C#N)c(N)nc2c1CCc1ccccc1-2	0.13	i	i	i	i	i
Nc1nonc1C(=O)NCCN=Cc1ccccc1O	0.14	i	71*	i	i	i
CN(/C(=N\S(=O)(=O)c1ccccc1)c1ccccc1)c1ccc(O)cc1	1.3	i	i	i	i	i
Cc1ccc(CN2CCN(Cc3c(C)nn(-c4ccc(F)cc4)c3C)CC2CCO)o1 (stereo not given)	0.03	i	i	i	i	i
CC(C)CN(C(=O)C1CCCO1)C1CCS(=O)(=O)C1 (stereo not given)	0.05	i	i	i	i	i
Cc1ccc(Cl)cc1N1CCN(C(=O)CCS(=O)(=O)c2ccc3c(c2)NC(=O)CO3)CC1	-0.25	i	i	i	i	i
COc1cc(/C=C2/C(=N)N3C(SC)=NSC3=NC2=O)ccc1OC(=O)c1ccco1	-4.6*	i	i	i	i	i
CCOC(=O)N1CCN(C2=Nc3cccc4cccc2c34)CC1	-2.4	-7.4*	i	i	i	i
Oc1ccccc1CN1CCCC(N2CCc3ccccc3C2)C1 (stereo not given)	-1.1	i	i	i	i	i
CCOc1ccc(NC(=O)CN(C)C(=O)c2cn(-c3ccc(F)cc3)nc2-c2cccc(OC)c2)cc1OCC	2.2	i	i	i	i	i
CC(=O)c1sc(NC(=O)C2CCN(C(=O)c3ccc(F)cc3)CC2)nc1-c1ccccc1	-0.55	i	i	i	i	i
Cc1ccc(C(=O)Nc2ccc3c(c2)C(=O)N(C)C3=O)c(C)c1	1.4	i	i	i	i	i
CC(C)n1nc(C(=O)Nc2nnc(SCc3c(Cl)cccc3Cl)s2)c2ccccc2c1=O	0.05	i	i	i	i	i
Cn1cccc1C(=O)NNC(=O)COc1ccccc1F	0.05	i	i	i	i	i
O=c1cc2c(nn1Cc1ccc(F)cc1)-c1ccccc1CC2	-0.81	i	i	-7*	i	11*
CC1CCCCC1NCC#CCOc1ccc(Cl)cc1 (stereo not given)	-5*	i	i	i	i	i
CC(CCc1ccc(O)cc1)NC1C2CC3CC(C2)CC1C3 (stereo not given)	-3.8	i	i	i	i	i
